Only some compounds are listed: those with a hit (about 3.1% of all), similar ones and a draw of the others.
PREPL inh: PREPL enzyme inhibitors, primary screen, biochemical, fluorescence polarization. inhibition, % at 5.96 µM. Prolyl endopeptidase-like (Homo sapiens), Q4J6C6. recombinant PREPL, fluorescence polarization activity-based probe. 320,000 compounds, 0.68% hits; in the data active = inhibition above about 43%
Target sequence (Q4J6C6 whole entry, looked up): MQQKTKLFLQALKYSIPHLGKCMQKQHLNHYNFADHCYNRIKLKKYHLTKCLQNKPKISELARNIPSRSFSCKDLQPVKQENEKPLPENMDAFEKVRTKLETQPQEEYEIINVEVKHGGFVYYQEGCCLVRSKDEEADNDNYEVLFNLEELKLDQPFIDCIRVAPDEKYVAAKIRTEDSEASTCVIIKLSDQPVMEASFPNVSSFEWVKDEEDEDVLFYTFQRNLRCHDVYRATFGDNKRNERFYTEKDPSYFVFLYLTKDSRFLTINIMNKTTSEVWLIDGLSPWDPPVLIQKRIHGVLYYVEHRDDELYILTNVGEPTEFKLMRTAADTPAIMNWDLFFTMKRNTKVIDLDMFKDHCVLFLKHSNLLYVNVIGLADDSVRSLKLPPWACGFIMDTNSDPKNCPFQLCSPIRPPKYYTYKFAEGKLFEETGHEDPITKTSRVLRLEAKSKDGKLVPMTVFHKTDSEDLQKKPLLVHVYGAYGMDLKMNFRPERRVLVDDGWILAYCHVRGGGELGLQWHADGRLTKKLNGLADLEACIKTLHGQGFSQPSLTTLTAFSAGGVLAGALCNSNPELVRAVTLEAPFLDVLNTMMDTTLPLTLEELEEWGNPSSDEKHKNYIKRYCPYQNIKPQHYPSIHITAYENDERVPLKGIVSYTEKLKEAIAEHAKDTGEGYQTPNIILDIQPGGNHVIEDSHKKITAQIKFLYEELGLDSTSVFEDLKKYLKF
UBC13 polyUb: UBC13 polyubiquitin chain formation inhibitors, primary screen, biochemical, TR-FRET, uHTS. inhibition, % at 20 µM. Ubiquitin-conjugating enzyme E2 N (Homo sapiens), P61088. 330,000 compounds, 0.47% hits; in the data active = inhibition above about 45%, passing the limit was not always enough; inconclusive = no clear call, values can overlap the other calls
Apaf-1 inh: inhibitors of human Apaf-1 apoptosome, primary screen, biochemical, DEVD-Rh110 fluorescence, uHTS; Apoptotic protease-activating factor 1 (Homo sapiens), O14727; inhibition, % at 20 µM; 330,000 compounds, 0.71% hits; AID 489030, 2010; reconstituted apoptosome caspase-3 activity; active = inhibition of at least 40% at 20 µM
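Assay system – apoptosome proteins · Medium – Hepes buffer, pH 7.5 · Also added – cytochrome c with DEVD-Rh110 · Timing – 30 min compound preincubation, 50 min activation, room temperature · Detection – Rh110 fluorescence, excitation 480 nm, emission 540 nm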
MEKK2wt PB1 HTS: modulators of MEK5 binding to wildtype MEKK2, primary screen, biochemical, multiplex bead flow cytometry, Alexa488-MEK5; binding response (% of control), % at 10 µM; 290,000 compounds, 1.1% hits; Alexa488-MEK5 binding to MEKK2 WT; actives lie on both sides; AID 1531, 2009; in the data active = binding response below about 67% or above about 130%; inconclusive = no clear call, values can overlap the other calls; inactive = in between
MEKK2 mut-MEK5: MEK5 binding signal on mutant MEKK2 PB1, primary screen, biochemical, multiplex bead flow cytometry, Alexa488-MEK5. Alexa488-MEK5 binding to MEKK2 mutant. percent response, % at 10 µM. 290,000 compounds, 0.35% hits; in the data active = percent response above about 24%, passing the limit was not always enough
MEKK3 PB1 HTS: modulators of MEKK3-MEK5 PB1 binding, primary screen, biochemical, wildtype MEKK3, multiplex bead flow cytometry, Alexa488-MEK5 | Mitogen-activated protein kinase kinase kinase 3 (Homo sapiens), Q99759 | bead-based flow cytometry, Alexa488-MEK5 binding to MEKK3; actives lie on both sides; 0 = blocked by unlabeled MEK5, 100 = vehicle | binding response (% of control), % at 10 µM | 290,000 compounds, 1.4% hits;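 active = binding response more than 3 SD above or below the average of its plate-row segment, actives on both sides; inconclusive = wells at one plate position flagged as instrument error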;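 note: Alexa488 bead fluorescence after subtracting the streptavidin-only scavenger bead signal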
Casp3 UBC13 ctr: CASP3 inhibitor validation, counterassay for project on UBE2N polyubiquitination blockers, biochemical, one dose. shares compounds with UBC13 polyUb. Recombinant caspase-3, Caspase-Glo 3/7 luminescence, 60 min. inhibition, % at 20 µM. 1,400 compounds, 4% hits. AID 488856, 2010;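 active = mean inhibition across replicates above about 26%, limit read from the data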
UBC13 confirm: UBC13 polyubiquitination inhibitors, single-point retest, confirmation, biochemical, TR-FRET, single concentration; shares compounds with UBC13 polyUb; AID 488859, 2010; inhibition, % at 10 µM; 1,400 compounds, 68% hits; in the data active = inhibition above about 45%; inconclusive = no clear call, values can overlap the other calls
Numbers stand for hits; i = inactive; ? = inconclusive; nt = not tested or not shown.

SMILES	PREPL inh	UBC13 polyUb	Apaf-1 inh	MEKK2wt PB1 HTS	MEKK2 mut-MEK5	MEKK3 PB1 HTS	Casp3 UBC13 ctr	UBC13 confirm
CCOC(=O)c1c(NC(=O)C(NCCN(C)C)c2ccccc2)sc2c1CCCC2 (centres undefined)	i	48	i	171	43	i	i	88
O=C(C1=NN(c2ccccc2)C(=O)CC1)N1CCc2ccccc2C1	i	i	i	i	i	i	nt	nt
O=C(NCc1ccc2c(c1)OCO2)c1ccc2c(c1)OCO2	i	i	i	i	i	i	nt	nt
Cc1nn(Cc2ccc(Cl)cc2Cl)c(C)c1NC(=O)c1ccc(COc2cc(Cl)ccc2Cl)o1	i	i	i	i	i	i	nt	nt
O=C(Nc1ccc(C(=O)NCCCN2CCN(c3ccc(F)cc3)CC2)cc1)C1=CSCCO1	i	65	i	i	i	i	i	97
COc1ccccc1C(=O)COC(=O)c1ccc(Cl)nc1	i	i	i	nt	nt	nt	nt	nt
CC(=O)c1ccc(OCC(O)CN2CCN(CCN3C(=O)c4cccc5cccc(c45)C3=O)CC2)cc1 (centres undefined)	i	96	i	i	i	i	i	103
CC(/C=N/NC(=O)c1nnn(-c2nonc2N)c1C(C)C)=C\c1ccco1	i	i	i	i	i	i	nt	nt
Cc1ccc(Cl)cc1NC(=O)C(=O)N/N=C/c1ccc2c(c1)OCO2	nt	i	i	i	i	i	nt	nt
CCOc1ccc2nc(NC3=NC(C)(C)C=C(C)N3)nc(C)c2c1	i	57	i	i	i	i	i	64
COc1ccccc1CNC(=O)c1ccc2c(=O)n(CCCN3CCCC3=O)c(=S)[nH]c2c1	i	46	i	i	i	i	i	i
O=C(CNC1CCCCC1)Nc1cccc(C(F)(F)F)c1	i	i	i	i	i	i	nt	nt
CCOC(=O)c1c(C)c2c(n1C)CCC/C2=N\O	i	79	i	i	i	i	i	94
O=C(CCCCCN1C(=O)c2ccccc2C1=O)NCCc1nc2ccccc2[nH]1	i	56	i	i	i	i	i	53
N#Cc1c(Cl)nsc1NCCN1CCOCC1	i	i	i	i	i	i	nt	nt
CCN1C(=O)CSC1=NC12CC3CC(CC(C3)C1)C2	i	i	i	i	i	i	nt	nt
Cc1ccc(CS(=O)(=O)c2ncc(Cl)c(C(=O)Nc3nnc(C(C)C)s3)n2)cc1	i	50	i	i	i	i	i	63
CCOC(=O)c1sc2nc(C3CC3)cc(-c3ccc(OC)cc3)c2c1N	i	48	i	i	i	i	i	?
CC[C@H](C)[C@@H](C(=O)NCCCCCCCCCCC(=O)N1CCNCC1)n1cc(CCCCN=C(N)N)nn1	i	49	i	nt	nt	nt	i	i
O=C(CCNS(=O)(=O)c1ccccc1)N1CCC(Cc2ccccc2)CC1	i	i	i	i	i	i	nt	nt
CC[n+]1c(/C=C/c2ccc(OC)c(OC)c2)ccc2ccccc21	i	i	i	i	i	i	nt	nt
CCCn1c(N)c(C(=O)CSc2nc(N)cc(=O)[nH]2)c(=O)n(C)c1=O	i	i	i	nt	nt	nt	nt	nt
Cc1cc(C)c(C#N)c(N2CCCC(C(N)=O)C2)n1 (centres undefined)	i	i	i	i	i	i	nt	nt
CCC(OCC(O)CN1CCN(CCN2C(=O)c3cccc4cccc(c34)C2=O)CC1)c1ccccc1 (centres undefined)	i	82	i	i	i	i	i	97
COc1ccc(C(=O)OCC(=O)NC2CCCCCC2)cc1OC	i	66	i	nt	nt	nt	i	i
SMILES	PREPL inh	UBC13 polyUb	Apaf-1 inh	MEKK2wt PB1 HTS	MEKK2 mut-MEK5	MEKK3 PB1 HTS	Casp3 UBC13 ctr	UBC13 confirm
COc1ccc(/C(C)=N/NC(=O)Cc2ccc(Cl)cc2)cc1	i	i	i	i	i	i	nt	nt
CNC(=O)COC(=O)/C=C/c1cn(-c2ccccc2)nc1-c1ccc(C)o1	i	55	i	i	i	i	i	i
C#CCOCCOCCOCCNc1nc(N2CCN(C(=O)CCCCCCCCCCNC(=O)[C@H](CCCCN)n3cc(CCCC(=O)O)nn3)CC2)nc(N2CCN(C(=O)CCCCCCCCCCNC(=O)[C@@H]([C@H](C)O)n3cc(C)nn3)CC2)n1	i	54	i	nt	nt	nt	i	i
CC(=O)Nc1ccc(NC(=O)c2nc(S(=O)(=O)Cc3ccccc3)ncc2Cl)cc1	i	47	i	i	i	i	i	45
O=C(Nc1ccc(Br)cc1)c1cccc(S(=O)(=O)Nc2ccccn2)c1	i	i	i	i	i	i	nt	nt
Cc1cc(C)c(S(C)(=O)=O)c(Oc2cccc(C(F)(F)F)c2)n1	i	i	i	i	i	i	nt	nt
COc1ccc(C(=O)NCc2ccc3c(c2)OCO3)cc1S(=O)(=O)N1CCCC1	i	i	i	nt	nt	nt	nt	nt
CCN(CC(=O)Nc1ccc(OC)cc1)CC(=O)Nc1sc2c(c1C(=O)OC)CCCC2	i	i	i	nt	nt	nt	nt	nt
CCCNC(=O)Cn1c(=O)oc2cc(S(=O)(=O)N3CC(C)CC(C)C3)ccc21 (centres undefined)	i	i	i	i	i	i	nt	nt
O=C(COc1ccccc1Cl)Nc1ccc2oc(=O)ccc2c1	i	i	i	i	i	i	nt	nt
C#CCOCCOCCOCCNc1nc(N2CCOCC2)nc(N2CCN(C(=O)CCCCCCCCCCNC(=O)[C@@H]([C@H](C)CC)n3cc(CCCCCN)nn3)CC2)n1	i	70	i	nt	nt	nt	i	64
CC(=O)C(Cc1ccccc1)NC(=O)COC(=O)c1cccc(C)c1[N+](=O)[O-] (centres undefined)	i	i	i	nt	nt	nt	nt	nt
COc1cccc(NC(=O)C(NC2CCCC2)c2ccccc2)c1 (centres undefined)	i	i	i	i	i	i	nt	nt
C#CCOCCOCCOCCNc1nc(N2CCN(C(=O)[C@H](Cc3ccc(O)cc3)n3cc([C@@H](N)C(C)CC)nn3)CC2)nc(N2CCN(C(=O)[C@H](CCCCN)n3cc([C@@H](N)CC(C)C)nn3)CC2)n1 (some centres undefined)	i	58	i	i	i	i	i	50
